Screening data deposited in PubChem BioAssay by several laboratories.
The list is not random: actives were taken first. Their share in the collection is about 1.1%.
Rin1-Abl PPI inh – blocks binding of human Rin1 to Abl; P00519+Q13671; TR-FRET Rin1/Abl binding, biochemical; inhibition, % at 7.35 µM; actives 0.4% (n = 360,000); in the data active = inhibition above about 5%, passing the limit was not always enough
ERAP1 inh – ERAP1 (human) enzyme inhibition; recombinant ERAP1, Leu-AMC fluorescence, 60 min; inhibition, % at 10.7 µM; actives 0.15% (n = 340,000); AID 652197;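 active = mean replicate inhibition of at least 30%, or all replicates individually reaching that 30% level; inactive = mean below 30% and not every replicate reaching it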;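 also: 0% = neutral control wells and 100% = L-leucinethiol positive control wells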
ERp5 inh – blocks human ERp5 reductase activity on insulin; Q15084; ERp5 insulin aggregation, absorbance 650 nm, 90 min; inhibition, % at 9.99 µM; actives 0.05% (n = 350,000); AID 651711;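 active = mean replicate inhibition above about 25%, with every replicate also reaching it, limit read from the data, passing the limit was not always enough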
PDI turbidity – PDI (human) enzyme inhibition; PDI insulin aggregation turbidity, A650, 90 min; actives 0.052% (n = 350,000); inhibition, % at 10 µM; AID 588391; P07237;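 active = mean inhibition across replicates of 30% or more, whatever share of single replicates reach that level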
Target sequence (P07237 whole entry, looked up): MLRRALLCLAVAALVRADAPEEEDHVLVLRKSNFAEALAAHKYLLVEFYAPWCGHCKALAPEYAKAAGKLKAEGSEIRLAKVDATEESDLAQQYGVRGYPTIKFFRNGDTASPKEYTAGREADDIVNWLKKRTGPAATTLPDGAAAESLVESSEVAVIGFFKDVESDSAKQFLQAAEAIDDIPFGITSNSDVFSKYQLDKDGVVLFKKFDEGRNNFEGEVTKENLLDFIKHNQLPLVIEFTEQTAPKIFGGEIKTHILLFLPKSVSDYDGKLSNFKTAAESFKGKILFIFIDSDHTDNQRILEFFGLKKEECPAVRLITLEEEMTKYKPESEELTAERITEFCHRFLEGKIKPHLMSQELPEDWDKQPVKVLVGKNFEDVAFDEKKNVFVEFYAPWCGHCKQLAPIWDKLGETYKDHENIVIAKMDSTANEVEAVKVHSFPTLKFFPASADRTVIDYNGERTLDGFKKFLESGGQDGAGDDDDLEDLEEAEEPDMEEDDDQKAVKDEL
CAL PDZ FP-1 – CAL PDZ (human) peptide binding inhibition; Q9HD26; purified CAL PDZ, TMR-peptide fluorescence polarization, 1 h; inhibition, % at 24.9 µM; actives 0.92% (n = 300,000); AID 602252;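 active = mean inhibition of at least 30% with at least half of replicates also reaching 30%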;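 also: 0% = DMSO neutral control and 100% = excess unlabeled competitor peptide PRC23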
CAL PDZ FP-2 – human CAL PDZ-peptide interaction inhibition. purified CAL PDZ, TMR-peptide fluorescence polarization, 1 h. inhibition, % at 20 µM. actives 0.02% (n = 330,000);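 active = highest replicate inhibition of at least 40%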;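 also: plate controls were DMSO neutral control wells for no effect and unlabeled competitor peptide control wells for full effect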
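Material: tagged CAL PDZ domain; buffer or medium: 25 mM sodium phosphate pH 7.4, 150 mM NaCl, TCEP, IgG, Thesit; compound dosing: single point, 20 µM; schedule: 1 h incubation at room temperature before polarization reading; measured by: FP readout, S and P plane fluorescence; read-out basis: percent inhibition from loss of millipolarization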
An asterisk follows results filed as active; ! = a repeat was not active.

Cc1ccc(OCC(=O)N2CC(C)OC(C)C2)c([N+](=O)[O-])n1 (centres undefined) was read as Rin1-Abl PPI inh -2.1, ERAP1 inh 0.8, ERp5 inh 4.8, PDI turbidity -4.8, CAL PDZ FP-1 46.3* and CAL PDZ FP-2 6.8.
Screening O=C(C[C@@H]1C[C@H]2c3cc(NC(=O)Nc4ccccc4F)ccc3O[C@H]2[C@H](CO)O1)NCC(F)(F)F returned Rin1-Abl PPI inh -0.2, ERAP1 inh -1.7, ERp5 inh 84.1*! and PDI turbidity -4.7.
`Cc1[nH]c2ccccc2c1C(=O)C(=O)NCCCn1ccnc1` gave Rin1-Abl PPI inh -2.4, ERAP1 inh -4.3, ERp5 inh -4.0, PDI turbidity -4.9, CAL PDZ FP-1 -4.7 and CAL PDZ FP-2 0.1.
COCC(=O)Nc1ccc2c(c1)OC[C@H](C)N(C(=O)COC)C[C@H](C)[C@H](OC)CN(C)C2=O was read as ERAP1 inh 0.0 and ERp5 inh -2.6.
Screening CCc1ccc(Oc2ncnc(N)c2[N+](=O)[O-])cc1 returned Rin1-Abl PPI inh -0.1, ERAP1 inh 2.7, ERp5 inh -0.1, PDI turbidity -1.6, CAL PDZ FP-1 66.7* and CAL PDZ FP-2 -1.6.
Screening O=C(C[C@@H]1CC[C@H]2[C@@H](COC[C@H](O)CN2CC2CC2)O1)NCC1CC1 returned ERAP1 inh 0.7 and ERp5 inh -2.1.
Screening COc1ccc(OC)c(NC(=O)N2CCCC(C(=O)c3ccccc3OC)C2)c1 (centres undefined) returned Rin1-Abl PPI inh 1.0, ERAP1 inh -1.5, ERp5 inh -0.5, PDI turbidity -8.8, CAL PDZ FP-1 76.8* and CAL PDZ FP-2 0.0.
CCc1ccccc1N(CC(=O)O)S(C)(=O)=O was read as Rin1-Abl PPI inh -0.5, PDI turbidity 0.7 and CAL PDZ FP-1 43.5*.
Screening COc1ccccc1NC(=O)c1cc[n+](C)cc1 returned Rin1-Abl PPI inh 1.2, ERAP1 inh 103.4*, ERp5 inh 2.0, PDI turbidity 4.0, CAL PDZ FP-1 -7.7 and CAL PDZ FP-2 14.6.
CC1CCN(C(=O)CSc2nnc(CNC(=O)c3ccc(S(=O)(=O)N(C)C)cc3)o2)CC1 was read as Rin1-Abl PPI inh 1.8, ERAP1 inh -1.4, ERp5 inh 4.3, PDI turbidity -21.6, CAL PDZ FP-1 55.5* and CAL PDZ FP-2 0.5.
For CCCCN(C(=O)c1c(CC)noc1C)c1c(N)n(CC(C)C)c(=O)[nH]c1=O the results were Rin1-Abl PPI inh 3.6, ERAP1 inh 0.2, ERp5 inh -15.4, PDI turbidity -1.5, CAL PDZ FP-1 1.8 and CAL PDZ FP-2 -0.4.
For Cc1noc(C)c1NC(=O)N(C)C[C@@H]1Oc2ccc(NS(=O)(=O)c3ccc(Cl)cc3)cc2C(=O)N([C@@H](C)CO)C[C@@H]1C the results were ERAP1 inh -2.2 and ERp5 inh 2.4.
`CCOc1ccc(NC(=S)N2CCN(C/C=C/c3ccccc3)CC2)cc1` gave Rin1-Abl PPI inh -3.4, ERAP1 inh -1.2, ERp5 inh -3.2, PDI turbidity 4.0, CAL PDZ FP-1 0.9 and CAL PDZ FP-2 -0.4.
`COc1ccc(Cc2ccccc2C(=O)O)cc1` gave Rin1-Abl PPI inh 1.8, ERAP1 inh 0.3, ERp5 inh -3.5, PDI turbidity -1.3, CAL PDZ FP-1 -3.3 and CAL PDZ FP-2 0.1.
For COc1ccc(CCNC(=O)c2cc3c(F)cccc3s2)cc1OC the results were Rin1-Abl PPI inh -3.9, ERAP1 inh -3.0, ERp5 inh 2.1, PDI turbidity 3.2, CAL PDZ FP-1 69.9* and CAL PDZ FP-2 -1.7.
`COc1cccc(NC(=O)CCS(=O)(=O)c2cccs2)c1` gave Rin1-Abl PPI inh -2.0, PDI turbidity 0.6, CAL PDZ FP-1 72.0* and CAL PDZ FP-2 -1.5.
`CC/C(=N\NS(=O)(=O)c1ccc(C)cc1)c1ccco1` gave Rin1-Abl PPI inh -3.0, ERAP1 inh 2.9, ERp5 inh 1.8, PDI turbidity 12.1 and CAL PDZ FP-1 36.4*.
